Reference: ChEMBL document CHEMBL1124194, “Enantioselectivity of muscarinic antagonists. Isomeric 2-cyclohexyl-2-phenyl-5-[(dimethylamino)methyl]-1,3-oxathiolane methiodides” (J Med Chem, 1988)

What was measured:
Type in all cases: ADME, organism-based
Cavia porcellus [1] = species on record: Cavia porcellus; assay: Tested for antimuscarinic potency on guinea pig ileum; conditions: for Kb: Cavia porcellus, Ileum, read-out: pA2 (converted)
Cavia porcellus [2] = species on record: Cavia porcellus; assay: Tested for antimuscarinic potency on guinea pig heart rate; conditions: for Kb: Cavia porcellus, Heart, read-out: pA2 (converted)
Procedure, shortened: (§1)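 Guinea pig heart (force and rate) antagonism of carbachol as agonist; pA2 from Schild plot with slope constrained to 1; six to eight replications. Where an antagonist lowered the carbachol maximum at 1×10^-5 M, −log Kb was instead calculated from log(Dr − 1) = log[ant.] − log Kb at a single antagonist concentration of 3×10^-6 M.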

Rattus norvegicus = species on record: Rattus norvegicus; assay: Tested for antimuscarinic potency on rat bladder; conditions: for Kb: Rattus norvegicus, read-out: pA2 (converted)
Cavia porcellus [3] = species on record: Cavia porcellus; assay: Tested for antimuscarinic potency on guinea pig heart force; conditions: for Kb: Cavia porcellus, Heart, read-out: pA2 (converted); procedure, shortened: as §1

Row | SMILES | Kb (Cavia porcellus [1]) [nM] | Kb (Cavia porcellus [2]) [nM] | Kb (Rattus norvegicus) [nM] | Kb (Cavia porcellus [3]) [nM] | pA2 (Cavia porcellus [1]) | pA2 (Rattus norvegicus) | pA2 (Cavia porcellus [2]) | pA2 (Cavia porcellus [3])
1 | CN(C)C[C@@H]1CS[C@@](c2ccccc2)(C2CCCCC2)O1 (racemic) | 37.2 | 162 | 123 | 263 | – | – | – | –
2 | CN(C)C[C@@H]1CS[C@](c2ccccc2)(C2CCCCC2)O1 (racemic) | 12 | 37.2 | 44.7 | 33.1 | – | – | – | –
3 | C[N+](C)(C)C[C@@H]1CS[C@](c2ccccc2)(C2CCCCC2)O1.[I-] (racemic) | – | 7.24 | – | 7.76 | 8.26 | 8.05 | – | –
4 | C[N+](C)(C)C[C@@H]1CS[C@@](c2ccccc2)(C2CCCCC2)O1.[I-] (racemic) | – | – | – | – | 8.38 | 8.22 | 7.91 | 8.13
5 | C[N+](C)(C)C[C@@H]1CS[C@@](c2ccccc2)(C2CCCCC2)O1.[I-] (stereo in doubt; (+)4) | – | – | – | – | 8.79 | 8.58 | 8.35 | 8.47
6 | C[N+](C)(C)C[C@@H]1CS[C@](c2ccccc2)(C2CCCCC2)O1.[I-] (stereo in doubt; (+)-2) | – | – | – | – | 8.57 | 8.29 | 8.05 | 8.1
7 | C[N+](C)(C)C[C@@H]1CS[C@](c2ccccc2)(C2CCCCC2)O1.[I-] (stereo in doubt; (-)2) | – | – | – | – | 7.86 | 7.61 | 8.06 | 8.07
8 | C[N+](C)(C)C[C@@H]1CS[C@@](c2ccccc2)(C2CCCCC2)O1.[I-] (stereo in doubt; (-)4) | – | – | – | – | 7.86 | 7.45 | 7.99 | 8.16
9 | CN1[C@@H]2CC[C@H]1C[C@@H](OC(=O)C(CO)c1ccccc1)C2 (stereo partly drawn) [ATROPINE] | – | – | 1.29 | – | – | – | – | –
